experiment: Dissociation constant, pKa by potentiometric titration method; format: physicochemical
How it was run: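 Each compound dissolved in ionic-strength-adjusted water (0.15 M), titrated with 0.5 M KOH up to pH 11. Steps capped at 0.2 pH units; each point recorded once drift fell below 0.002 pH/min. Electrode checked in pH 7.00 buffer and calibrated by blank titration daily.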

CCCN1CCN(c2ccccc2)CC1 and CCCN1CCN(c2cccc(O)c2)CC1 are within 0.2 log units of each other in pKa: 7.96 for the first, 7.82 for the second.

CCCN1CCN(c2cccc(Cl)c2)CC1 and CCCN1CCN(c2cccc(C)c2)CC1 are the same in pKa: 7.83 for the first, 7.83 for the second.

Compared with CCCN1CCN(c2ccccc2C(F)(F)F)CC1, CCCN1CCN(c2ccccc2C)CC1 is lower in pKa: 8.8 for the first, 8.39 for the second.

CCCN1CCN(c2ccccc2C#N)CC1 and CCCN1CCN(c2ccccc2Cl)CC1 are within 0.2 log units of each other in pKa: 7.92 for the first, 8.07 for the second.

CCCN1CCN(c2ccc(C#N)cc2)CC1 and CCCN1CCN(c2ccc(O)cc2)CC1 are within 0.2 log units of each other in pKa: 7.78 for the first, 7.92 for the second.

CCCN1CCN(c2ccc(OC)cc2)CC1 and CCCN1CCN(c2ccc(C)cc2)CC1 are within 0.2 log units of each other in pKa: 7.88 for the first, 7.92 for the second.

CCCN1CCN(c2cccc(OC)c2)CC1 and CCCN1CCN(c2cccc(C#N)c2)CC1 are within 0.2 log units of each other in pKa: 7.86 for the first, 7.67 for the second.

CCCN1CCN(c2cccc(C(N)=O)c2)CC1 and CCCN1CCN(c2ccc(C(N)=O)cc2)CC1 are within 0.2 log units of each other in pKa: 7.76 for the first, 7.84 for the second.

CCCN1CCN(c2ccccc2[N+](=O)[O-])CC1 and CCCN1CCN(c2ccccc2O)CC1 are within 0.2 log units of each other in pKa: 7.94 for the first, 8.05 for the second.

Going from CCCN1CCN(c2ccc(Cl)cc2)CC1 to CCCN1CCN(c2ccc([N+](=O)[O-])cc2)CC1, the pKa falls from 7.83 to 7.59.

CCCN1CCN(c2ccccc2C(N)=O)CC1 and CCCN1CCN(c2ccccc2OC)CC1 are within 0.2 log units of each other in pKa: 8.14 for the first, 8.29 for the second.

CCCN1CCN(c2cccc(C(F)(F)F)c2)CC1 and CCCN1CCN(c2ccc(C(F)(F)F)cc2)CC1 are within 0.2 log units of each other in pKa: 7.81 for the first, 7.84 for the second.

CCCN1CCN(c2cccc([N+](=O)[O-])c2)CC1 showed a pKa of 7.7.

Reference: ChEMBL document CHEMBL1143328, “Determination of 1-aryl-4-propylpiperazine pKa values: the substituent on aryl modulates basicity” (Bioorg Med Chem, 2009)
